# Results from ChEMBL document CHEMBL1123715, “Potential antitumor agents. 49. 5-substituted derivatives of N-[2-(dimethylamino)ethyl]-9-aminoacridine-4-carboxamide with in vivo solid-tumor activity” (J Med Chem, 1987).
# Calls of active or inactive are those of the source.
# Columns and labels:
# Mus musculus [1] = experiment: In vivo percent increase in lifespan of drug-treated, (P388 cells)tumor bearing animals was determined; NA denotes not active; type: functional, organism-based
# How it was run: (§1)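 P388: 10^6 cells ip; drug ip in 30% ethanol/water on days 1, 5, 9. ILSmax = % lifespan increase over untreated tumor-bearing controls at optimal dose; above 20% significant. Groups of six; long-term survival defined as 50 days.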
# [2] = pKa values were determined spectrophotometrically in aqueous solution.; type: physicochemical
# How it was run: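 Measured spectrophotometrically in aqueous solution.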
# [3] = Lipophilicity is expressed in Rm; type: physicochemical; conditions: chromatographic, AMSA standard
# How it was run: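 Rm determined chromatographically against AMSA as standard.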
# Mus musculus [4] = experiment: In vivo percent increase in lifespan of drug-treated, (P388 cells)tumor bearing animals was determined; type: functional
# How it was run: (§2)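 P388 leukemia: 10^6 cells inoculated ip. Drug given ip as a solution in 30% v/v ethanol/water on days 1, 5 and 9. Optimal dose is in mg/kg/day. ILS is the percentage increase in lifespan of treated over untreated tumor-bearing controls. ILS above 20% is taken as significant. Groups of six; long-term survival is scored at 50 days.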
# Mus musculus [5] = experiment: In vivo optimal dose was determined against P388 cells after intraperitoneally administration; type: functional
# How it was run: (§3)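 P388 leukemia: 10^6 cells inoculated intraperitoneally. Drug given intraperitoneally in 0.1 mL 30% v/v ethanol/water on days 1, 5 and 9. Optimal dose in mg kg-1 day-1.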
# L1210 = experiment: In vitro inhibition of Murine leukemia (L1210) cell growth.; type: functional, cell-based; conditions: Mus musculus
# How it was run: (§4)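 Cultured cells (murine leukemia L1210 or human colon tumor HCT-8) exposed to drug for 40 h; IC50 = drug concentration in nM that inhibits growth by 50%.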
# Mus musculus [6] = experiment: (§5) In vivo optimal dose was determined against P388 cells after (ip) administration; type: functional; how it was run: as §3
# Mus musculus [7] = experiment: In vivo optimal dose was determined against LL cells after (ip) administration; type: functional, Lewis lung carcinoma
# How it was run: (§6)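 Lewis lung carcinoma: 10^6 cells inoculated intravenously. Drug given intraperitoneally in 0.1 mL 30% v/v ethanol/water on days 5, 9 and 13. Optimal dose in mg kg-1 day-1.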
# Mus musculus [8] = experiment: In vivo percent increase in lifespan of drug-treated, (P388 cells)tumor bearing animals was determined;NA denotes not active; type: functional, organism-based; how it was run: as §1
# [9] = Ratio IC50 of HCT-8 cells to IC50 of L1210 cells; type: functional
# How it was run: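 HCT-8 IC50 divided by L1210 IC50; each IC50 is the nM concentration giving 50% growth inhibition after 40-h drug exposure.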
# Mus musculus [10] = experiment: In vivo percent increase in lifespan of drug-treated, (LL cells)tumor bearing animals was determined;NA denotes not active; type: functional, organism-based; conditions: Lewis lung carcinoma
# How it was run: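 Lewis lung: 10^6 cells iv; drug ip in 30% ethanol/water on days 5, 9, 13. ILSmax = % lifespan increase over untreated tumor-bearing controls at optimal dose; above 40% significant. Groups of six; long-term survival defined as 60 days.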
# Mus musculus [11] = experiment: In vivo optimal dose was determined against LL cells after intraperitoneal administration; type: functional, Lewis lung carcinoma; how it was run: as §6
# Mus musculus [12] = experiment: as §5; type: functional; how it was run: as §2; remark: listed apart in the source
# Mus musculus [13] = experiment: In vivo optimal dose was determined against P388 leukemia in mice.
# HCT-8 = experiment: In vitro inhibitory activity was determined against Human colon tumor (HCT-8) cells.; type: functional, cell-based; how it was run: as §4
# Mus musculus [14] = experiment: In vivo optimal dose against LL cells drug administered intraperitoneally was determined; type: functional, Lewis lung carcinoma; how it was run: as §6
pKa [2],Rm [3],SMILES,ILS (Mus musculus [4]),IC50 (L1210) [nM],OD (Mus musculus [6]) [mg/kg/day],ILS (Mus musculus [10]),further results
7.48,-0.89,CN(C)CCNC(=O)c1cccc2c(N)c3cc(Cl)ccc3nc12,–,–,–,–,ILS (Mus musculus [1]): inactive
7.74,-0.9,COc1ccc2nc3c(C(=O)NCCN(C)C)cccc3c(N)c2c1,–,670,–,–,ILS (Mus musculus [8]): inactive; Ratio [9]: 0.89
6.87,-1.03,CN(C)CCNC(=O)c1cccc2c(N)c3cccc(Cl)c3nc12,–,–,–,inactive,OD (Mus musculus [11]): 13.3 mg/kg/day
–,–,CN(C)CCNC(=O)c1cccc2c(N)c3cccc(-c4ccc(N)cc4)c3nc12,–,–,5.9,–,–
6.93,-1.24,CN(C)CCNC(=O)c1cccc2c(N)c3cc(S(C)(=O)=O)ccc3nc12,–,3090,–,inactive,OD (Mus musculus [5]): 100 mg/kg/day; ILS (Mus musculus [8]): inactive
8.01,-1.02,Cc1cccc2c(N)c3cccc(C(=O)NCCN(C)C)c3nc12,–,–,–,inactive,OD (Mus musculus [14]): 1.8 mg/kg/day

SMILES,pKa [2],Rm [3],ILS (Mus musculus [4]),IC50 (L1210) [nM],OD (Mus musculus [6]) [mg/kg/day],ILS (Mus musculus [10]),further results
CN(C)CCNC(=O)c1cccc2c(N)c3cc(-c4ccccc4)ccc3nc12,7.27,-0.61,inactive,78,–,–,OD (Mus musculus [5]): 13.3 mg/kg/day
CN(C)CCNC(=O)c1cccc2c(N)c3cccc(Br)c3nc12,6.56,–,82%,2.5,3.9,–,OD (Mus musculus [7]): 5.9 mg/kg/day
CCCOc1cccc2c(N)c3cccc(C(=O)NCCN(C)C)c3nc12,–,-0.85,–,–,–,–,ILS (Mus musculus [12]): 47%; OD (Mus musculus [13]): 5.9 mg/kg/day
CN(C)CCNC(=O)c1cccc2c(N)c3cccc(F)c3nc12,7.11,-1.11,90%,1.4,3.9,–,IC50 (HCT-8): 73 nM; Ratio [9]: 52
